Bioassay records deposited in PubChem by several laboratories.
In the library only some 3.5% were active in any assay of this set; here they are far more common.
ABCG2 inh: human ABCG2 inhibition, ABCB1 as counter-screen; IgMXP3 cells, JC-1 efflux, flow cytometry; inhibition, % at 6.6 µM; AID 1325; 0.1% of 190,000 active;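 active = inhibition above 80%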;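 also: 0% = DMSO and 100% = nicardipine control wells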
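Read-out basis: Efflux inhibition in percent versus controls | Test system: ABCG2 IgMXP3 and barcoded ABCB1 CCRF-Adr cell mix | Quantity: 3 million cells/mL in well | Schedule: 10 min at 25 °C | Control set: Nicardipine as high control, DMSO as low control | Reagent: JC-1 as fluorescent efflux pump substrate | Signal: Flow cytometry of retained JC-1 fluorescence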
MEKK2wt PB1 HTS: raises or lowers MEK5 binding to wildtype human MEKK2 PB1 domain | Q9Y2U5 | bead flow cytometry, Alexa488-MEK5 binding to MEKK2 WT; actives lie on both sides | binding response (% of control), % at 10 µM | 1.1% of 290,000 active; in the data active = binding response below about 67% or above about 130%
MEKK3 PB1 HTS: MEKK3-MEK5 PB1 interaction, increase or decrease; AID 1529; Q99759; bead-based flow cytometry, Alexa488-MEK5 binding to MEKK3; actives lie on both sides; 0 = blocked by unlabeled MEK5, 100 = vehicle; binding response (% of control), % at 10 µM; 1.4% of 290,000 active;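 active = binding response more than 3 SD above or below the average of its plate-row segment, actives on both sides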;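 also: Alexa488 bead fluorescence after subtracting the streptavidin-only scavenger bead signal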
ABCB1 inh: inhibitors of human ABCB1 transporter, ABCG2 counter-screen | P08183 | CCRF-Adr cells, JC-1 efflux, flow cytometry | AID 1326 | 0.067% of 190,000 active | inhibition, % at 6.6 µM; in the data active = inhibition above about 40%;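 also: 0% = vehicle and 100% = reference inhibitor; higher value means more JC-1 retained so stronger ABCB1 efflux block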
WT yeast gro inh: growth inhibition of WT yeast, mitochondrial fusion screen; inhibition, % at 10 µM; AID 1362; mitochondrial fusion phenotypic screen, WT strain; 2.1% of 190,000 active; in the data active = inhibition above about 58%; tested in S. cerevisiae
MEKK2 mut-MEK5: signal of MEK5 binding to mutant human MEKK2 PB1 domain; bead flow cytometry, Alexa488-MEK5 binding to MEKK2 mutant; percent response, % at 10 µM; 0.35% of 290,000 active; in the data active = percent response above about 24%, passing the limit was not always enough
MEKK2wt confirm: raises or lowers MEK5 binding to wildtype human MEKK2, retest. shares compounds with MEKK3 PB1 HTS. bead flow cytometry, Alexa488-MEK5 binding to MEKK2 WT; actives lie on both sides. binding response (% of control), % at 10 µM. 2.4% of 5,900 active; in the data active = binding response below about 16% or above about 210%; inactive = in between
MEKK2mut-MEK5: signal of MEK5 binding to mutant human MEKK2, retest | shares compounds with MEKK3 PB1 HTS | bead flow cytometry, Alexa488-MEK5 binding to MEKK2 mutant | percent response, % at 10 µM | 2% of 5,900 active | AID 1893; in the data active = percent response mostly above about 71%, no sharp cut-off; inactive = mostly below about 38%;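 also: higher means compound restores mutant binding toward wildtype level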
MEKK3-MEK5 inh: MEKK3-MEK5 PB1 inhibition, single concentration confirmation; bead flow cytometry, Alexa488-MEK5 binding to MEKK3; hits give low values; AID 1894; 1.8% of 5,900 active; binding response (% of control), % at 10 µM; shares compounds with MEKK3 PB1 HTS;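 active = binding response below 72% of control, or above a set upper limit, though filed actives all read lower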;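 also: 100% = DMSO only wells and 0% = binding blocked by excess unlabeled MEK5; lower values mean stronger disruption of MEK5 binding to MEKK3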
Starred values were filed as active, the others as inactive; · = not tested or not shown; [ ] = dose if it differs, or a comment.

SMILES | ABCG2 inh | MEKK2wt PB1 HTS | MEKK3 PB1 HTS | ABCB1 inh | WT yeast gro inh | MEKK2 mut-MEK5 | MEKK2wt confirm | MEKK2mut-MEK5 | MEKK3-MEK5 inh
NC(C(=O)O)C(c1ccccc1)C(F)F (stereo not drawn) | · | 104 | 106 | · | · | 0 | · | · | ·
OC(CNCCc1ccc(Cl)cc1)COc1cc(Cl)ccc1Cl (stereo not drawn) | · | 122 | 107 | · | · | 26* | 128 | 22 | 105
COc1cc2c(cc1OC)CN(C(=O)C1CCCN1S(=O)(=O)c1ccc(F)cc1)CC2 (stereo not drawn) | · | 100 | 101 | · | · | -3 | · | · | ·
Cc1ccc(CNC(=O)COc2ccc(S(=O)(=O)N3CCCC3)cc2)cc1 | · | 102 | 99 | · | · | 5 | · | · | ·
Cc1ccc(CSCC(=O)N2CCN(c3ccccc3)CC2)cc1 | 6 | 106 | 131* | 1 | 1 | 0 | 107 | -1 | 107
COc1ccc(/C(C)=N\Nc2nc(-c3ccccc3)cc(=O)[nH]2)cc1 | 7 | 101 | 99 | 1 | -11 | 0 | · | · | ·
COc1ccc(CCNCc2cc3ccc(C)cc3[nH]c2=O)cc1OC | · | 107 | 105 | · | · | 7 | · | · | ·
O=C(Cc1cccs1)N1CCN(S(=O)(=O)c2ccc(Br)cc2)CC1 | 0 | 98 | 100 | 35 | 2 | -8 | · | · | ·
CNC(=S)N1CCn2cccc2C1c1ccc(F)cc1 (stereo not drawn) | 2 | 103 | 102 | 0 | -13 | -3 | · | · | ·
O=C(CN1CCc2ccccc2C1)Nc1ccccc1Cl | · | 102 | 98 | · | · | 7 | · | · | ·
Cc1cc(C)c[n+](-c2[nH]c(=O)sc2/C=N/NC([S-])=Nc2ccccc2)c1 | 0 | 109 | 136* | 0 | 10 | 1 | 98 | -6 | 97
CN(C)CCCNc1ncnc2oc(-c3ccccc3)c(-c3ccccc3)c12 | · | 134* | 107 | · | · | 19 | 115 | 14 | 100
O=C(/C=C/c1ccccc1)Nc1cc(S(=O)(=O)N2CCOCC2)ccc1N1CCCC1 | 1 | 106 | 142* | 1 | -20 | 1 | 100 | -2 | 102
CCS(=O)(=O)c1ccc(O)c(NC(=O)COc2ccc(C)cc2)c1 | 7 | 106 | 154* | 0 | -6 | 0 | 109 | 7 | 101
CCCCn1c(=O)c(-c2ccccc2)c(O)c2ccccc21 | 0 | 129 | 131* | 0 | -6 | 5 | 104 | -4 | 100
Cc1cc[n+](-c2[nH]c(=O)sc2/C=N/NC([S-])=Nc2ccccc2)cc1 | -1 | 97 | 86 | 0 | 2 | -1 | · | · | ·
Cc1cccc(N2CCN(C(=O)CN3C(=O)NC(C)(C)C3=O)CC2)c1C | · | 97 | 89 | · | · | -19 | · | · | ·
COc1cc(OC)c(OC)cc1/C=N/Nc1nc2ccccc2[nH]1 | · | 120 | 105 | · | · | 12 | · | · | ·
O=C(c1ccc2c(c1)OCCCO2)c1cccs1 | 5 | 98 | 98 | 1 | -2 | -4 | · | · | ·
Nc1nonc1C(=O)NCCNCc1c(OCc2ccccc2F)ccc2ccccc12 | 25 | 164* | 111 | 16 | 19 | 26* | 146 | 19 | 106
CNc1nc(Cl)c(SC)c(NC2CCCCC2)n1 | 0 | 124 | 148* | 0 | -4 | 6 | 100 | -3 | 100
CN(N)c1nc(C(F)(F)F)nc2ccccc12 | 11 | 98 | 99 | 0 | 5 | 2 | · | · | ·
CCC1CCCCN1C(=O)Cn1nc([N+](=O)[O-])c(Cl)c1C (stereo not drawn) | 9 | 99 | 100 | 0 | -2 | 3 | · | · | ·
COc1ccc(C2CC(c3cccs3)=NN2C(=O)CSc2nc3ccccc3s2)cc1 (stereo not drawn) | 2 | 99 | 130* | 1 | 9 | -1 | 93 | -6 | 99
C/C(CC(=O)Nc1cccc(Cl)c1Cl)=N\NC(=O)c1ccccc1C | 2 | 4.0*[inhibitor] | 3.0*[inhibitor] | -1 | 10 | -18 | 97 | 4 | 102
SMILES | ABCG2 inh | MEKK2wt PB1 HTS | MEKK3 PB1 HTS | ABCB1 inh | WT yeast gro inh | MEKK2 mut-MEK5 | MEKK2wt confirm | MEKK2mut-MEK5 | MEKK3-MEK5 inh
CCCCCc1cc(=O)oc2c(C(CCN3CCCC(C)C3)c3ccc(OC)cc3)c(OC)cc(OC)c12 (stereo not drawn) | · | 153* | 110 | · | · | 58* | 206 | 107* | 105
CCOC(=O)N/N=C(\C)c1ccc(C)c([N+](=O)[O-])c1 | 4 | 108 | 132* | 0 | 7 | 1 | 97 | -1 | 99
COC(=O)c1cc(=O)nc2sc3cc(OC)ccc3n12 | 2 | 106 | 122* | 1 | -4 | 6 | 107 | 6 | 106
COc1ccccc1Nc1nc(NCCCN(C)C)nc(N)c1[N+](=O)[O-] | · | 145* | 111 | · | · | 47 | 144 | 29 | 103
CCOC(=O)C1=C(C)NC(=O)NC1c1ccc(-c2ccc(Cl)cc2)o1 (stereo not drawn) | 3 | 105 | 128 | 1 | -16 | 8 | · | · | ·
Cc1cc(NC(=O)CCC(=O)N(c2ccccc2)C(C(=O)NC2CCCC2)c2ccccc2)no1 (stereo not drawn) | 2 | 101 | 113 | 1 | 7 | 27* | 100 | 1 | 104
CCCCc1c(O)nc2sc3cc(OC)ccc3n2c1=O | 11 | 105 | 103 | 0 | 0 | 4 | · | · | ·
Cc1onc(-c2c(F)cccc2Cl)c1C(=O)OCC(=O)NC(N)=O | 4 | 97 | 104 | 0 | -16 | -12 | · | · | ·
CCCOc1ccc(-c2c(=O)n(O)c3ccccc3[n+]2[O-])cc1 | · | 97 | 100 | · | · | 1 | · | · | ·
O=C(NCc1nc2ncc(Br)cc2[nH]1)c1ccccc1 | 1 | 0.0*[inhibitor] | 0.0*[inhibitor] | 0 | -3 | -15 | 90 | -4 | 95
CC(C)C(=O)Nc1nnc(SCC(=O)NC2CC2)s1 | 1 | 11*[inhibitor] | 7.0*[inhibitor] | 0 | 4 | -15 | 100 | -4 | 101
Cc1[nH]nc(SCC(=O)N2CCC(C)CC2)c1[N+](=O)[O-] | 2 | 91 | 96 | 0 | -24 | -4 | · | · | ·
O=C(O)CN1C(=O)C2(OCCCO2)c2ccccc21 | 2 | 2.0*[inhibitor] | 2.0*[inhibitor] | 1 | 13 | -25 | 101 | -4 | 101
CCOC(=O)c1ccc(-c2ccc(/C=N/NC(=O)CN(c3cccc(C)c3)S(C)(=O)=O)o2)cc1 | 18 | 107 | 101 | -1 | -1 | 9 | · | · | ·
CC(C)C(=O)c1ccc(O)c(O)c1 | · | 68 | 70*[inhibitor] | · | · | -33 | 106 | 12 | 104
CC(C)Cn1c(O)c(/C=C2\C=NN=C2c2ccccc2)sc1=S | -7 | 100 | 133* | -1 | 63* | 0 | 102 | 4 | 103
